Published values collected from several papers.
Each line is one published result; the experiments were not run side by side.
Target: Serine/threonine-protein kinase Nek9 (NEK9, Homo sapiens, UniProt Q8TD19)
Sequence (Q8TD19 1-979, as in one of the studies): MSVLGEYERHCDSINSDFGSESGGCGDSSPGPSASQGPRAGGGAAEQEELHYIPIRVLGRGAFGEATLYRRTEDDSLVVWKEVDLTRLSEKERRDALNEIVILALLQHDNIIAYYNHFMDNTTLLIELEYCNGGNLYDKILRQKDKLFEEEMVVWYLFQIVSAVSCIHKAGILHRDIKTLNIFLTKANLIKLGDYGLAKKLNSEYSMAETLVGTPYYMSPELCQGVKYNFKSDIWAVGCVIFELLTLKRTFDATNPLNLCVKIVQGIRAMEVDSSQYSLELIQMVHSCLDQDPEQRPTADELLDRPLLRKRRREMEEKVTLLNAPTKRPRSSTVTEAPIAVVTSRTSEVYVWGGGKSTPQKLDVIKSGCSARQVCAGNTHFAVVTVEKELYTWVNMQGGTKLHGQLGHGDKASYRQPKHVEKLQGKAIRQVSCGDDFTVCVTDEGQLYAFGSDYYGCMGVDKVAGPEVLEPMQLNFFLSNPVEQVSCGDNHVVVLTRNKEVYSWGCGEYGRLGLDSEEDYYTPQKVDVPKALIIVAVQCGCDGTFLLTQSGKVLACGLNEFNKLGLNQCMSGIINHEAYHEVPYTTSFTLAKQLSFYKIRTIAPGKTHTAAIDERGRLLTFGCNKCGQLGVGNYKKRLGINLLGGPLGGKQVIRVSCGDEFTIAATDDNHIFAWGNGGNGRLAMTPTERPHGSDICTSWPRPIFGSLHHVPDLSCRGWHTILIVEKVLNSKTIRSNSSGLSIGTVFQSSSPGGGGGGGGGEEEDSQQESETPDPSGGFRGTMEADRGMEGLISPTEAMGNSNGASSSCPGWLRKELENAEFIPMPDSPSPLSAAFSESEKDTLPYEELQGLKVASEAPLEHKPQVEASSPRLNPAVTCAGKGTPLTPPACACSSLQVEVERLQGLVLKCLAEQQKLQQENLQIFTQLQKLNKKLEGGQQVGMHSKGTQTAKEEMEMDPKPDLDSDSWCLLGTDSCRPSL

| Structure (SMILES) | assay | conditions | endpoint | value |
| --- | --- | --- | --- | --- |
| CS(=O)(=O)c1cc(C2(NC(=O)c3cncc4c3cnn4-c3ccc(F)cc3)CC2)ccn1 | cell-free assay, competition with immobilised ligand | 1 µM | remaining binding | 100% |
| COc1cc2ncnc(Nc3ccc(Oc4ccccc4)c(C)c3C)c2cc1OC | enzyme activity, inhibitor | 1 µM | inhibition | 5% |
| C[C@H](NC(=O)c1cnc2n1[C@](C)(Cc1ccc(C#N)cc1)C(=O)N2c1cc(Cl)c(F)c(Cl)c1)C(=O)NC1(c2ccccn2)CC1 | cell-free assay, competition with immobilised ligand | 1 µM | remaining binding | 100% |
| O=C(Nc1cnn(-c2csc(C(=O)NC3COC3)c2)c1)Nc1c(F)cccc1Cl | enzyme activity, inhibitor | 5 µM | remaining activity | 88.4% |
| O=C1NC(=O)c2cc(Nc3ccc(F)cc3)c(Nc3ccc(F)cc3)cc21 | cell-free assay | 0.5 µM | remaining signal | 107% |
| CC(C)(O)[C@H]1CC[C@H](Nc2ccc3ncc(-c4cccc(C(F)(F)F)c4)n3n2)CC1 | enzyme activity, inhibitor | 1 µM | remaining activity | 79.5% |
| Nc1ncnc2occ(-c3ccc(NC(=O)Nc4cc(C(F)(F)F)ccc4F)cc3)c12 | cell-free assay, inhibitor | 20 µM | remaining signal | 1.6% |
| CC(C)(C)c1nc(-c2cccc(NS(=O)(=O)c3c(F)cccc3F)c2F)c(-c2ccnc(N)n2)s1 | enzyme activity, inhibitor, radiometric | 1 µM | remaining activity | 106% |
| N#CCCc1ccc2c(c1)-c1[nH]c3ccc([N+](=O)[O-])cc3c1CC(=O)N2 | cell-free assay | 0.5 µM | remaining signal | 103% |
| O=C(NS(=O)(=O)c1ccc(NCC2CCOCC2)c([N+](=O)[O-])c1)c1ccc(N2CCN(Cc3ccc(C(F)(F)F)cc3-c3ccc(Cl)cc3)CC2)cc1Oc1cnc2[nH]ccc2c1 | cell-free assay, competition with immobilised ligand | 1 µM | remaining binding | 100% |
| Cc1ccc(NC(=O)c2ccc(C)c(C(F)(F)F)c2)cc1C#Cc1nn(C2CCC(O)CC2)c2ncnc(N)c12 (stereo not drawn) | cell-free assay | 10 µM | remaining signal | 59% |
| CN1CC(Oc2cnc(C#N)cc2-c2ccn3nc(NC(=O)C4CC4)cc3c2)C1 | enzyme activity, inhibitor | 1 µM | inhibition | -3% |
| CC/C(=N\NC(=O)NCc1cccc(O)c1)c1ccc(O)c(C)c1O | enzyme activity, inhibitor | 0.1 µM | inhibition | -2.8% |
| CNCc1ccccc1-c1csc([C@H](C)Nc2nc(C)nc3cc(OC)c(OC)cc23)c1 | cell-free assay, competition with immobilised ligand | 1 µM | remaining binding | 100% |
| Oc1cccc(-c2nc(N3CCOCC3)c3oc4ncccc4c3n2)c1 | cell-free assay | 0.5 µM | remaining signal | 99.3% |
| Cc1cnc(NC2CCOCC2)nc1-n1cnc(C(=O)NC(CN)c2cc(F)cc(Cl)c2)c1 (stereo not drawn) | enzyme activity, inhibitor, radiometric | 1 µM | remaining activity | 101% |
| Cc1nc(N2CC[C@@H](O)C2)ncc1-c1cc(C(F)(F)F)cc2[nH]ncc12 | binding, competition with immobilised ligand | 1 µM | remaining binding | 96% |
| Clc1ccc(Nc2nnc(Cc3ccncc3)c3ccccc23)cc1 | cell-free assay | 0.5 µM | remaining signal | 98.4% |
